Bioassay records: PubChem BioAssay, several laboratories
Only some compounds are listed: those with a hit (about 0.84% of all), similar ones and a draw of the others.
DDE Tn6 FP inh: inhibitors of Tn6 peptide binding to human fibrin DD(E); P02675; Fibrin DD(E) TRITC-Tn6 fluorescence polarization displacement; inhibition, % at 8.3 µM; hit rate 0.21% among 370,000; AID 720509;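 active means inhibition above a per-campaign cutoff: mean of compounds within control limits plus 3 SD, cut at about 15% in these data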
Target sequence (P02675 whole entry, looked up): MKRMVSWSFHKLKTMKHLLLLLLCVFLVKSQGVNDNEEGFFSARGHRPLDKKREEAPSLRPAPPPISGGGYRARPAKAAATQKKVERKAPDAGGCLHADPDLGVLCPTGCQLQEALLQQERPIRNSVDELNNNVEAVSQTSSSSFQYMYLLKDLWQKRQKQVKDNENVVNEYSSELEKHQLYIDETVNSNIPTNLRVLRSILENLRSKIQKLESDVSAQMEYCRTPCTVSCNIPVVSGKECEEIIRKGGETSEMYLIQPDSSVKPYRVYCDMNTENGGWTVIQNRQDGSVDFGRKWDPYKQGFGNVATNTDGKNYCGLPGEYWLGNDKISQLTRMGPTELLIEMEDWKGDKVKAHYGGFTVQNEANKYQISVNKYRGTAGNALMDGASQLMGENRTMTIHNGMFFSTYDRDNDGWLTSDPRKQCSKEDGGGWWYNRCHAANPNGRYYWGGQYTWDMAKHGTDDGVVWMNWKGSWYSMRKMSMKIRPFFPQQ
DDE Tn7 FP inh: DD(E)-Tn7 binding inhibition, primary FP screen; P02675; FP displacement of FITC-Tn7 peptide from fibrin DD(E); 0% = median of compound wells per plate; inhibition, % at 8.3 µM; hit rate 0.13% among 370,000; AID 720508;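 active means inhibition above the mean of compounds falling within the control limits plus 3 SD of them, cut at about 14% in these data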
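System: human fibrin DD(E); quantity: Fibrin-DD(E) at 2 µM final; also added: fluorescent Tn7 probe at 0.1 µM; compound dosing: single nominal test concentration of 8.3 µM per compound; schedule: 10 min preincubation, 3 h with tracer, room temperature; detection: fluorescence polarization of the labelled Tn7 tracer; repeats: one replicate per compound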
MT1-MMP act inh: inhibitors of human MT1-MMP activation; GFP/RFP ratio change, % at 20 µM; hit rate 0.061% among 360,000; AID 651647; P50281; HT1080 RFP-PRO-GFP cells, GFP/RFP ratio fluorescence, overnight; percent of plate control window, DMSO zero;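 active means GFP/RFP ratio change of at least 30% with cell ATP level not reduced by more than half and red fluorescence within 50% of control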
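Assay system – RFP-PRO-GFP reporter HT1080 cells · Compound dosing – single dose of 20 µM compound, 1% DMSO final · Incubation – overnight compound exposure at 37 °C · Measure – GFP/RFP fluorescence ratio · Benchmarks – DMSO wells and RFP-L50D-GFP cells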
SKN-1 block: blocks SKN-1 activity in C. elegans; C. elegans VP596 Pgst-4::GFP/RFP ratio, acrylamide-induced, 24 h; inhibition, % at 21.8 µM; hit rate 0.49% among 360,000; AID 624304;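 active means interference check ratio from 0.5 to 1.5 plus GFP to RFP signal ratio inhibition reaching or exceeding a fixed threshold, cut at about 30% in these data, passing the limit was not always enough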
Hits are given with their value; 0 = inactive; - = no result given; + = active, no number.

SMILES	DDE Tn6 FP inh	DDE Tn7 FP inh	MT1-MMP act inh	SKN-1 block
CC(C)OC(=O)N(C)C[C@@H]1OCc2cn(nn2)CCCC(=O)N([C@H](C)CO)C[C@H]1C	0	0	0	0
CCc1ccc(CCNC(=O)OCCCN2CCC3(CCC(C)CC3)C2=O)cc1 (stereo not given)	0	0	-	-
OC[C@@H]1CN(CCN2CCOCC2)C[C@H](n2cnc3c(NC4CCCC4)ncnc32)O1	0	0	0	0
CC(C)OC(=O)CSc1nc2cc3c(cc2cc1C#N)OCO3	0	0	0	34
Cc1ccc(C(=O)Nc2nc(-c3ccc(F)cc3)cs2)o1	0	0	0	36
CCOCCCNC(=O)C(c1ccc(OC)cc1)N(Cc1cccs1)C(=O)c1ccccc1O (stereo not given)	0	0	0	0
Cc1ccc(NC(=S)NNC(=O)C2CC2c2ccc(C)cc2)cc1 (stereo not given)	0	0	0	40
O=C(CSc1nc2sc3c(c2c(=O)n1-c1ccccc1)CCCC3)N/N=C/c1ccc(C(=O)O)cc1	-	-	0	0
COc1ccc(C2C(C(C)=O)=C(C)N=c3s/c(=C\c4cc(C)n(C)c4C)c(=O)n32)c(OC)c1 (stereo not given)	0	0	0	39
CCOC(=O)[C@]12CCCC=C1N(Cc1ccco1)C(=O)[C@H](CC(=O)N1CCCC1)C2	0	0	0	0
FC(F)(F)c1cc(-c2ccccc2)nc(NC2CCCC2)n1	0	0	0	37
CCC12OC(=N)C(C#N)(C1C)C(C#N)(C#N)C(c1ccccc1)O2 (stereo not given)	0	0	0	0
COc1ccc(CN2C(C(=O)NCC(C)C)CSCCS2(=O)=O)cc1 (stereo not given)	0	0	-	-
CC(NC(=O)CN1C(=O)NC2(CCCCCCC2)C1=O)c1ccccc1 (stereo not given)	0	0	0	0
O=C(OCc1ccccc1)N1CCC2CC1c1cc(-c3cc4ccccc4o3)ccc12 (stereo not given)	0	0	0	0
COC(=O)[C@]12C[C@H](CC(=O)N3CCCC3)C(=O)N(Cc3ccco3)C1=C[C@H](C1CCCC1)O[C@@H]2C	0	0	-	-
Clc1cccc(-c2nc3ccc(Br)cn3c2Cc2ccccc2)c1	0	0	0	36
O=[N+]([O-])c1ccc2cn(-c3ccccc3)nc2c1	0	0	0	57
COC(=O)c1cc(-c2ccc(Br)cc2)n[nH]1	0	0	0	36
Cc1c(Cl)cccc1N=c1c([N+](=O)[O-])nn(-c2ccccc2)n1O	0	0	0	52
CCSC1=N/C(=C\c2ccc(C(=O)O)cc2)C(=O)S1	0	0	0	0
C=C1CCC[C@]2(C)C[C@H]3OC(=O)C(CNCCN(C)C)[C@H]3CC12 (stereo not given in full)	0	0	0	37
Cc1ccc(NC(=O)CSCc2cc(=O)n3ccsc3n2)cc1	-	-	0	34
Nc1c(/C=C2/C=CC(=O)C(O)=C2)c(=O)nc2sc(CC(=O)N3CCOCC3)nn12	0	0	0	0
CCOc1ccc2c(=O)c(Oc3ccccc3OCC)coc2c1	0	0	0	36
SMILES	DDE Tn6 FP inh	DDE Tn7 FP inh	MT1-MMP act inh	SKN-1 block
c1ccc(Oc2cc(-c3ccccc3)ncn2)cc1	0	0	0	49.7
Clc1ccc(-c2cn3cc(Br)ccc3n2)cc1Cl	0	0	0	57
CC(=O)Nc1ccc(NC(=O)C2Cc3c(-c4cccc(F)c4)ccnc3O2)cc1 (stereo not given)	0	0	0	37
O=[N+]([O-])c1cc([N+](=O)[O-])c2nonc2c1Nc1ccccc1O	0	0	0	0
COC(=O)CN1C(=O)[C@H]2[C@@H](/C=C/c3ccccc3)N3C(=O)CN(Cc4ccc(-c5ccccc5)cc4)C(=O)[C@@]3(C)[C@H]2C1=O	0	0	-	0
c1ccc(Nc2ccc(-n3ccnc3)nn2)cc1	0	0	0	0
Cc1[nH]c2ccccc2c1/C=C(\C#N)C(=O)NCC1CCCO1 (stereo not given)	0	0	0	0
COc1ccc(C2C(C(=O)OC(C)C)=C(C)N=c3s/c(=C\c4cccs4)c(=O)n32)cc1 (stereo not given)	0	0	0	43
C=CCC1CCCCC1=C(C#N)c1ccccc1 (stereo not given)	0	0	0	46.0
CC(C)(C)C(=O)OC12CCCN(C1)/C(=C/c1cccc(Cl)c1)C2 (stereo not given)	0	0	-	-
CCOC(=O)SC1=N/C(=C\c2ccc(N(C)C)cc2)C(=O)S1	0	0	0	41
Nc1ccc(O)cc1C(=O)OCC(=O)C12CC3CC(CC(C3)C1)C2	0	0	0	45
CC(=O)N=C1SC2CS(=O)(=O)CC2N1c1cccc(Cl)c1Cl (stereo not given)	0	0	0	40
O=C(CN1C(=O)CCS(=O)(=O)c2ccccc21)NCc1ccccc1	0	0	0	37
CCN(CCc1ccccc1)c1ccc2c(c1)C1CC2CCN1Cc1ccccc1 (stereo not given)	0	0	0	0
c1ccc(-c2cc3c(N4CCOCC4)ncnc3s2)cc1	0	0	0	38.0
CC1=C(C(=O)OC(C)C)C(c2ccc(Cl)cc2)n2c(sc(=Cc3ccc(OCC(=O)O)cc3)c2=O)=N1 (stereo not given)	0	0	0	0
Brc1cc(Br)c2nc(-c3cccs3)ccc2c1	0	0	0	57.6
C(=N\N=C\c1ccccn1)/c1ccccn1	0	0	0	0
O=C(NCCc1ccccc1)C1CCCN(S(=O)(=O)c2cccc3nonc23)C1 (stereo not given)	0	14	0	0
CCn1c(=O)c(C)nn2c3ccccc3nc12	0	0	0	35
O=C(NCc1n[nH]c(=S)n1-c1ccccc1)c1ccc(S(=O)(=O)N2CCOCC2)cc1	0	0	0	0
O=C(Nc1ccc(Cl)cc1)C(c1ccccc1)N(CCO)CCO (stereo not given)	0	0	0	36.8
Cc1cc(NC(=O)Cc2ccsc2)ccc1Br	0	0	0	62.7
O=C1NC(Cc2ccccc2)c2nc3ccc(Br)cc3c(=O)n2-c2cc(Cl)ccc21 (stereo not given)	0	0	-	-
SMILES	DDE Tn6 FP inh	DDE Tn7 FP inh	MT1-MMP act inh	SKN-1 block
COCCNC(=O)c1ccc(-c2cn[nH]c2)c2ccoc12	0	0	0	0
Oc1c(N=Nc2nn[nH]n2)ccc2ccccc12	0	0	0	54
Cc1c(C(=O)/C=C/c2cccs2)oc2ccc(F)cc12	0	0	0	52
Cc1ccn2cc(-c3ccc(Br)cc3)nc2c1	0	0	0	0
COC(=O)c1cccc(Nc2ncnc3ccc(C)cc23)c1	0	0	0	0
C[C@H]1COc2cc(Br)ccc2S(=O)(=O)N1Cc1cn(Cc2ccc(C(F)(F)F)cc2)nn1	0	0	-	-
O=S(=O)(c1ccc(N2CCCC2)cc1)C(F)(F)F	0	0	0	42
CCOC(=O)c1ccc2c(c1)nc(SCC(=O)c1cc3ccccc3o1)n2CC	0	0	0	52
Clc1ccc(N2CCN(c3ccnc(Cl)n3)CC2)cc1	0	0	0	57
COc1ccc(NC(=O)c2cc(-c3cccs3)on2)c(OC)c1	0	0	0	0
